Measurements gathered from unrelated publications.
Lines come from different studies, so protocols differ.
Target: STE20-like serine/threonine-protein kinase (SLK, Homo sapiens, UniProt Q9H2G2)

CNC(=O)Nc1ccc2c(c1)CC[C@@]21OC(=O)N(CC(=O)N(Cc2ccc(F)cc2)[C@@H](C)C(F)(F)F)C1=O  remaining binding (cell-free assay; competition with immobilised ligand; 1 µM): 82%
COc1cc(Nc2c(C#N)cnc3cc(OCCCN4CCN(C)CC4)c(OC)cc23)c(Cl)cc1Cl  remaining signal (cell-free assay; 0.5 µM): 21.6%
CCN1CCN(Cc2ccc(NC(=O)c3ccc(C)c(Oc4ccnc5[nH]ccc45)c3)cc2C(F)(F)F)CC1  inhibition (target engagement in cells; inhibitor; chemoproteomics; Huh-7; 10 µM): -24.5%
Cn1c2c(c3ccccc31)C(C#N)C(C)(C)NC2=O (stereo not shown)  ΔTm (thermal stability; DSF; 10 µM): -0.1 °C
COc1cc2nccc(Oc3ccc(NC(=O)Nc4ccc(F)cc4F)c(F)c3)c2cc1OC  ΔTm (thermal stability; DSF; 10 µM): 5 to 10 °C
Cn1c2c(Cl)c(Cl)ccc2c2cn[nH]c(=O)c21  ΔTm (thermal stability; DSF; 10 µM): 0.4 °C
O=C1NC(c2ccccn2)Sc2ccccc21 (stereo not shown)  remaining binding (cell-free assay; competition with immobilised ligand; 1 µM): 76%
Cn1c2c(c3ccc(Cl)c(Cl)c31)C(C#N)C1(CCNCC1)NC2=O (racemic)  ΔTm (thermal stability; DSF; 10 µM): -0.1 °C
CS(=O)(=O)CCNCc1ccc(-c2ccc3ncnc(Nc4ccc(OCc5cccc(F)c5)c(Cl)c4)c3c2)o1  remaining signal (cell-free assay; 0.5 µM): 85.1%
Cc1ccc(C(=O)Nc2ccc(CN3CCN(C)CC3)c(C(F)(F)F)c2)cc1C#Cc1cnc2cccnn12  remaining activity (enzyme activity; inhibitor; 23.5 nM): 7%
Cc1ccc(NC(=O)c2ccc(CN3CCN(C)CC3)cc2)cc1Nc1nc(-c2cccnc2)cs1  remaining signal (cell-free assay; 0.5 µM): 92.4%
Cc1sc(C(=O)NC2COC2)cc1-n1cc(NC(=O)Nc2c(F)cccc2Cl)cn1  remaining activity (enzyme activity; inhibitor; 10 µM): 99.7%
O=C(O)c1cc(-c2ccc(C3CCNCC3)cc2)c2ccc(-c3ccc(C(F)(F)F)cc3)cc2c1  remaining binding (cell-free assay; competition with immobilised ligand; 1 µM): 100%
COc1cc(-c2cc(-c3ccc(N4CCNCC4)cc3)cnc2C)cc(OC)c1OC  inhibition (enzyme activity; inhibitor; 0.1 µM): 12%
CC/C(=N\NC(=O)NCc1cccc(O)c1)c1ccc(O)c(C)c1O  inhibition (enzyme activity; inhibitor; 0.1 µM): 4%
Nc1ncnc2occ(-c3ccc(NC(=O)Nc4cc(C(F)(F)F)ccc4F)cc3)c12  remaining signal (cell-free assay; inhibitor; 20 µM): 0.05%
CC(C)(C)c1nc2c(s1)c1nc(N)ncc1c1ccc(NS(=O)(=O)c3c(F)cccc3F)c(F)c12  remaining activity (enzyme activity; inhibitor; radiometric; 1 µM): 95%
O=C(N1CCS(=O)(=O)CC1)N1C[C@H](c2ccc(OC(F)(F)F)cc2)C[C@H](c2nc(C3CC3)no2)C1  remaining binding (cell-free assay; competition with immobilised ligand; 1 µM): 100%
CC1(C)NC(=O)c2[nH]c3c(Cl)c(Cl)ccc3c2C1C#N (stereo not shown)  ΔTm (thermal stability; DSF; 10 µM): -0.5 °C
CN(C)CC#Cc1ccc(OCCCc2sc(N3CCc4cccc(C(=O)Nc5nc6ccccc6s5)c4C3)nc2C(=O)O)c(F)c1  remaining binding (cell-free assay; competition with immobilised ligand; 1 µM): 100%
Cn1c2c(c3ccc(Cl)c(Cl)c31)C(C#N)C1(CCOCC1)NC2=O (stereo not shown)  ΔTm (thermal stability; DSF; 10 µM): -0.4 °C
Cc1ccc(Nc2nccc(N(C)c3ccc4c(C)n(C)nc4c3)n2)cc1S(N)(=O)=O  remaining activity (enzyme activity; inhibitor; 0.5 µM): 84.9%
Cn1nc(C(=O)NCc2ccc(C(=O)O)cc2)cc1-c1ccc2[nH]ccc2c1  remaining binding (cell-free assay; competition with immobilised ligand; 0.1 µM): 65%
O=C1NC(=O)c2cc(Nc3ccc(F)cc3)c(Nc3ccc(F)cc3)cc21  remaining signal (cell-free assay; 0.5 µM): 65.5%
Cc1c(C(=O)O)cc(-c2ccc(C3CCNCC3)cc2)c2ccc(-c3ccc(C(F)(F)F)cc3)cc12  remaining binding (binding; competition with immobilised ligand; 1 µM): 100%
